Data taken from the EternaBench riboswitch data.

Test system: MS2 coat protein
Test: apparent Kd, MS2 coat protein; higher = weaker binding; RNA-MaP array; FMN 200 µM where present
Outline: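 Designs were transcribed by stalled E. coli RNA polymerase on Illumina sequencing-chip clusters. They were titrated with SNAP-549-labelled MS2 coat protein from 0.7 or 1.5 nM, doubling to 3 µM, without and then with constant ligand. Buffer: 100 mM Tris-HCl pH 7.5, 80 mM KCl, 4 mM MgCl2, BSA, DTT, yeast tRNA, Tween-20. Green signal was normalised to red-channel RNA signal and control-cluster median Fmax. Apparent Kd is the median of filtered per-cluster binding-curve fits.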

[1] = designed as: ON switch for flavin mononucleotide, no ligand
[2] = ligand present: flavin mononucleotide, designed as: ON switch for flavin mononucleotide
[3] = designed as: OFF switch for flavin mononucleotide, no ligand
[4] = ligand present: flavin mononucleotide, designed as: OFF switch for flavin mononucleotide

Sequence	apparent Kd [1] [nM]	apparent Kd [2] [nM]	apparent Kd [3] [nM]	apparent Kd [4] [nM]
GUGCACACUCGAGGAUAUCGGAGUUUUCUUCUUCGAGAAGGCGAUUCGUGCCGUGUUAUUUUGGACAUGAGGAUCACCCAUGUG	93.3	34.5	–	–
UUCCUACAUGAGGAUCACCCAUGUGAGGAUAUGCAUCGUAUUAUUCUCGUAUGUAGUAGCAGAAGGCGCAUUGG	–	–	25.9	89.6
UGUUGUAUUACAGGAUAUCUAGUAUUUUUACUUAGAGAAGGGUAUUCACAUGAGGAUCACCCAUGUAUAUACGAGGAAGUUGUG	28.8	29.8	–	–
GUGAAGUAAGGAUAUACAUGAGGAUCACCCAUGUGUGGGAAGGUGAUGGGAGUAGGUAGUAGAAGGUACGAGGA	–	–	130	76.6
GGCGAACGGGCUUACAUGAGGAUCACCCAUGUAGACUCAUGGUAGGAUAUGCUGUACUUUGUACAGCAGAAGGGCCGGUGAGCU	65.8	38.7	–	–
UGAGCAUCAGGAUAUAUAUGGCGACCGUGAGGUCGAAGGUUACAUGAGGAUCACCCAUGUAGAAGGGAUGUUCU	–	–	36.6	147
UGUCGGAGCAGAGGAUAUUACAUGAGGAUCACCCAUGUAUGAACCAAUAGCUGGAAACCGCAAUGUAAGAAGGCUGCUCCGACA	–	–	104	374
ACUUACUGAGGAUAUACAUAGAUUUACAUGAGGAUCACCCAUGUUCCUCUAUGUAUAAAUGUAGAAGGCAGAAGUG	–	–	22.4	120
GUGGUACAUGAGGAUCACCCAUGUUAGGAUAUCGCGUGAGGUUUUACUUCCGCACACGCGAGAAGGGACGUCUU	–	–	54.9	41.6
GGUCCACGAGGAUAUCGAUUAUAGUACAUGAGGAUCACCCAUGUUGUCCAGGUUUCGUUUCGAGAAGGCGUGGGUU	–	–	88.4	52.6
GGAUGACAAAGUCAUCCAAUACGAACAUGAGGAUCACCCAUGUAGGAUAUGCUACUCAAAGAGUAGCAGAAGGACAUGUGUCUU	–	–	30	143
AGACUUGCAGGAUAUACAUGAGGAUCACCCAUGUAUGUAAACUUAUGCGGUGUGACCUGUAGAAGGGUAGGCGU	–	–	21.1	24.2
ACAGGCUUCGAGAAGGACAUGAGGAUCACCCAUGUGCGUGUGAAGCAGCCGUGAGGCUGCAUCAUGUAGGAUAUCGGAGUCUGG	–	–	76	504
AUUUUGUCAGGAUAUGACUAGUAGGACGAGAGUGCUACUACUUAGAAGGGACAUGAGGAUCACCCAUGUAUUCC	–	–	16	17.4
UGAAAUCAUGUAGGAUAUGCAUGGCGAAGCUACGCAGAAGGACAUGAGGAUCACCCAUGUUCGAGGGUCUGAGUACAGAUCCAA	–	–	25.2	162
GCCAUCGCAUGAGGAUAUGCUCGGGUUUCCCGAGCAGAAGGCAUGUCAAAAGACAUGAGGAUCACCCAUGUAGUUAAGAUGGCA	122	8.11	–	–
UUUUAACAUGAGGAUCACCCAUGUGAGGAUAUCGAAAUUUAUAUUUAUAUUUAUAAAUCGAGAAGGCACAUUUU	–	–	110	99.1
GCCCAGCCCAGGCCCACGGCAUCACAGGAUAUGCCGAUAACAUGAGGAUCACCCAUGUCAACUCCGCAGAAGGGUGAUAUCGUG	121	22.1	–	–
GCAUCCAUAGUGAGGAUAUACCUCUGGAUACAUAGGUAGAAGGCACAUGAGGAUCACCCAUGUUCUUAGGAUGC	–	–	28.7	35.4

Sequence	apparent Kd [1] [nM]	apparent Kd [2] [nM]	apparent Kd [3] [nM]	apparent Kd [4] [nM]
UUGCAGUGCGGGUAGGAUAUGUAGGGUGGUACAUGAGGAUCACCCAUGUGUCCACCCUUCGACCGGCAGAAGGGCCUAUCACUGC	17.1	15.6	–	–
UAUUAUCACGAAGGAUAUGCUUACAUGAGGAUCACCCAUGUAUGUAUAUUGAUCCAGAGUUUUGAGCAGAAGGUCGUGAGUAAA	–	–	41.8	250
AUGUACCGGUGAGGAUAUUUUUAAUAGAACUUUAUGAUAUACAUGAGGAUCACCCAUGUUACUUUAAAGAAGGCAUCGGAUUAA	–	–	17.7	14.2
GCGUAGAUAGCAGGAUAUAUGUUUCCUACAUGAGGAUCACCCAUGUAGGUGAUCAGCCGAGAAAAGUAGAAGGGCUAUCUAUGC	17.4	14.5	–	–
CCUUAAAAGAUCCAAAAUUACAACAUGAGGAUCACCCAUGUGCAGGAUAUCGUGCCAGUGAUGUACGAGAAGGGCAGACUCUGC	–	–	147	170
AUCAGCUCGUCAGGAUAUACGUCACUGCGUCAGCAUUGUGGUAAGAUCACAUGAGGAUCACCCAUGUAGAAGGGACGAGCUGAU	–	–	19.5	190
AUGUUAUUCUGAGGAUAUUGUUUAUUCUUCUCACAUGAGGAUCACCCAUGUUUCCGUGUUUACCGCAAGAAGGCAGUUUUGUUU	–	–	29.9	27.5
UGUGUCUGUAGAGGAUAUCCGGGCGUUCGGCUAGGAGAAGGCUGCAACACAUGAGGAUCACCCAUGUAGGUUGUGUCUCUCUAC	–	–	5.05	8.48
GUGUACAGAGGAUAUACACGAGUAGUUACGAAAGUAACUACACAUGAGGAUCACCCAUGUAGAAGGCUGUACAC	–	–	25	30.3
AUCUUGAGAGGAUAUACAUGAGGAUCACCCAUGUUGCUAACACCAUGCGCUCAUUUACGUAGAAGGCUCAUCCG	–	–	21.1	40.4
CUUUUACAUGAGGAUCACCCAUGUUCUGGCGGGUCAGGAUAUAGAUCGGAUGCGUUCUGUCUAGAAGGGACAUGUU	67.3	38.1	–	–
AAAUGAUGUCAGGAUAUUGACGUUAAAAGAACGCAAGAAGGGACAACAUGAGGAUCACCCAUGUGGUCCUAUAA	–	–	14.9	34
CCAUAAAUGAUCCAUUUUUACUACAUGAGGAUCACCCAUGUGCAGGAUAUCGUGAAAGUUAAAUACGAGAAGGGCAAGAACUGC	–	–	218	230
AGUAGUUCAGGAUAUGAUGUAUGUUACAUGAGGAUCACCCAUGUAGGUCCUUGAAUUGUAUCAGAAGGGAAUAUCU	–	–	258	281
CUUCGACAUGAGGAUCACCCAUGUCAGGAUAUUGUUUAUCUGGUUUUUUACAGAUAUGCAAGAAGGGAUGUGUU	–	–	28.5	23.1
AGGCGAGUAGGAUAUGCAUAUUUACAGGAAAGCUGGAUGGUACAUGAGGAUCACCCAUGUAGAAGGGCUCUGAA	–	–	18.7	20.7
AGCGGGUGGGUAGGAUAUGGCUAUGUCUCAUUGCUAGAAGGACCAGCUGCUACAUGAGGAUCACCCAUGUCGUAGUGCACCCAG	195	12.7	–	–
GUCUCGUGAGGAUAUCAUGAUUGACUUAAUUUAUUUUAGCGUGAGAAGGCACAUGAGGAUCACCCAUGUGAUUC	–	–	19.5	21.3
GGGUACAUCGGAGGAUAUCAUGUAAAUACAUGAGGAUCACCCAUGUCGAGGGAGACAUCGGAGAUUGAGAAGGCCGAUGUACCG	57.4	460	–	–

Sequence	apparent Kd [1] [nM]	apparent Kd [2] [nM]	apparent Kd [3] [nM]	apparent Kd [4] [nM]
AGCUAGUGAGGAUAUACGAACAUGUCAAAAGACUGUAAGGGACAUGAGGAUCACCCAUGUAGAAGGCACUAGCA	–	–	45.2	384
ACCUCACAUGAGGAUCACCCAUGUUAGGAUAUCUCGGCGCCCUGCAGGCAGUGGCACCAGAGAAGGAACGUGCA	–	–	22.5	25.3
UAUAUAUAGUAAGGAUAUGUAUAUAUUUUAGAAACAGAAGGUACUGACAUGAGGAUCACCCAUGUUUUAGUGUGGGCAUGUAGA	–	–	69.2	89.7
CUCGUCUGGAAACGGAGCGGCCAACAUGAGGAUCACCCAUGUGAGGAUAUGCCUACUAAAAGUAGGCAGAAGGCGCAAUUGGCA	–	–	20.3	36
GCUUUAGUAUCACAUGUAUUACAUGAGGAUCACCCAUGUUACUAGGAUAUGUAUUAGAAUUUACAACAGAAGGAGUAAGAAUGU	–	–	7.49	8.93
GGUUGGCGAGGAUAUACAUGAGGAUCACCCAUGUGGUCCUGUGGCUGGUCUUGCCUUUGUAGAAGGCGCGGGUC	–	–	105	111
AUUAUUGGCUAAGGAUAUGGAUACAUGAGGAUCACCCAUGUAUUUUUUGUGAUCAUAUAAAUGAUCCAGAAGGUAGCUGUUUAU	–	–	23.1	70.1
GCACUGGAUGUAGGAUAUCAGGACGAUAAGUCCUGAGAAGGACAUGAGGAUCACCCAUGUAAAACUCACCAGUGCUAUAAUAUA	–	–	12.8	17.7
GUAACUCAUGUAGGAUAUGCAUGGCGAAGCUACGCAGAAGGACAUGAGGAUCACCCAUGUUCUAGCGUCUGAGUACAGAUGCAA	–	–	60.2	436
CUAUGCGGAAUAGGAUAUUCGAUCAUGAGGAUAGAAGAAGGGUUACAUGAGGAUCACCCAUGUAUGCACAUGAGGAUCCCUUAG	–	–	221	243
GGGUACAUCGGAGGAUAUCAUGUAAAUACAUGAGGAUCACCCAUGUCGAUGGAGACAUCGGAGCUUGAGAAGGCCGAUGUACCG	36.2	6.49	–	–
AAAAAACAUGAGGAUCACCCAUGUAAGGAUAUCGUGCAGAAAAAAAAAAAAAACUGCACGAGAAGGUACAAGGA	–	–	74.4	108
GUCGUGUGAGGAUAUGAUUUUUCGGCGGGAUUGCGACUGCUUCAGAAGGCACAUGAGGAUCACCCAUGUUUGUC	–	–	10.6	21.2
CCUCCACAUGAGGAUCACCCAUGUCAGGAUAUCGUGUGUGCGUUUUCGGUCUUUCGUGCGAGAAGGGACGUCUG	–	–	68.7	62.9
GUUACAUGAGGAUCACCCAUGUAUGUGUGGGAGUAAGUGUCUUAGGAUAUCUAUCAUUUAAUAUAAGAGAAGGAAGAUUGUUGU	109	140	–	–
GUAGUGUAUGUAGGAUAUGUGAAGCAAAGCUUCACAGAAGGACAUGAGGAUCACCCAUGUAUUGCAGCCUGCAAUCAGGCUGCU	–	–	41	144
CCGCAAAUGCAGGAUAUCGUAUCGGAAACGAUACGAGAAGGGUAAACAUGAGGAUCACCCAUGUUCCUUAACGG	–	–	17.9	17
AAAACGGUAGGAUAUACAGUCCGUUGUCGAAUGAUGAAAAGACAUGAGGAUCACCCAUGUAGAAGGACCGAAAA	–	–	54.8	125
